Screening results (PubChem BioAssay)
PfHsp90 set2 = inhibits growth of yeast expressing Plasmodium falciparum Hsp90 | S. cerevisiae expressing PfHsp90, BacTiter-Glo ATP, 48 h; yeast lacking PDR1 and PDR3 efflux regulators | inhibition, % at 9.4 µM | 310,000 compounds, 0.32% hits | AID 504621;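 active means every replicate shows inhibition above about 80%, whatever the replicate mean, limit read from the data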;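 further: 0% = DMSO neutral controls and 100% = 20 µM radicicol positive controls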
T cruzi repl = T. cruzi replication inhibition | T. cruzi beta-gal in NIH3T3, luminescence, 90 h | inhibition, % (concentration not given with the values) | 300,000 compounds, 1.4% hits | AID 1885;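 active means mean inhibition across valid replicates above about 55%, limit read from the data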;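 further: signal also drops with host cell toxicity which is not excluded here; 0% = plate median of DMSO wells and 100% = zero luminescence signal; higher percent means less beta-gal luminescence so fewer parasites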
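System: Mouse NIH/3T3 fibroblasts infected with β-gal-expressing T. cruzi Tulahuen C4 | Quantity: NIH/3T3 cells, 5,000 per well | Reagent: 5000 reporter trypomastigotes per well | Dosing: Compound pinned at 50 nL/well, DMSO | Schedule: 3 h host attachment, then at least 90 h co-culture | Detection: GalScreen luminescence, 60 min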
Beta apoptosis = beta cell apoptosis inhibition | INS-1E cytokine-induced death, ATP luminescence, 48 h; percent of positive-control rescue, neutral wells zero | 300,000 compounds, 0.8% hits | protection from apoptosis, % (no concentration beside the values);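 active means Every replicate reaches about 75%, or at least half do and their mean reaches it too, limit read from the data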;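 further: 0% = cytokine-treated negative control wells and 100% = positive control rescue; higher means more ATP so stronger rescue from cytokine killing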
CSC inhib = blocks cancer stem cells | 300,000 compounds, 1.1% hits | AID 2717 | inhibition, % at 7.5 µM | cancer stem cell-like cells viability, luminescence; in the data active means inhibition above about 75%; tested in HMLE shEcad cells
HIF act = HIF pathway transcriptional activation; U2OS HRE-luciferase reporter, luminescence; normalized: DMSO 0%, desferrioxamine 100%; activation, % at 7.5 µM (by protocol); 300,000 compounds, 0.32% hits; AID 1910;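 active means mean activation of at least 10% of the iron chelator positive control signal, with at least half of replicates also reaching 10%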
SKKanGAS inh = inhibitors of SKKanGAS S. pyogenes growth in kanamycin (SK-promoter or general growth effect); BacTiter-Glo, 6 h; inhibition, % at 7.5 µM; 300,000 compounds, 1.3% hits; AID 1662;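 active means mean replicate score, as percent of positive control median, at least 50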;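 further: strain carries kanamycin resistance gene driven by streptokinase promoter and grows in 40 µg/ml kanamycin; loss of luminescence reflects streptokinase promoter inhibition or plain growth inhibition; 0% = median of DMSO wells and 100% = positive control at its reference dose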
Numbers without * were called inactive; ? = inconclusive; / = no result given. This is a sample that favours compounds with a hit; in the whole collection about 3.6% have one here.

SMILES	PfHsp90 set2	T cruzi repl	Beta apoptosis	CSC inhib	HIF act	SKKanGAS inh
CC1CC1C(=O)Nc1nc(-c2ccccn2)cs1 (centres undefined)	19	0	-1	2	2	85*
N#Cc1c(NC(=S)NC(=O)Cc2cccs2)sc2c1CCCCC2	/	9	-11	-10	1	59*
Cc1ccc(NC2=CC(=O)C(=O)c3ccccc32)cc1	/	-7	100*	-8	-7	24
CC(=O)OC[C@]12CC[C@H]3[C@@](C)(CC[C@H]4C(C)(C)CCC[C@]34C)[C@@H]1C[C@@H](C1=CC(=O)O[C@@H]1OC(C)=O)O2	/	/	92*	125*	/	/
CC(=O)N(C)c1ccc(OCC(O)Cn2c3ccc(Cl)cc3c3cc(Cl)ccc32)cc1 (centres undefined)	98*	48	26	105*	-2	65*
Cc1nc(SCc2nc3ccc(C(F)(F)F)cc3[nH]2)c2oc3ccccc3c2n1	-2	/	16	104*	/	/
COc1ccc(C(=O)OC2CCN(C)CC2)cc1	16	55*	-6	51	0	9
CCOc1ccccc1C(=O)NCC(=O)OCC(=O)N1CCCC1	-12	/	6	/	/	/
Cc1cc(C)c2c(=O)[nH]cnc2n1	-2	-13	-3	-7	0	-10
Cc1cccc2nc(CNC(=O)CC3C(=O)NCCN3Cc3cccc(F)c3)cn12 (centres undefined)	16	58*	-5	18	-1	-10
COc1ccccc1CNC(=O)c1ccc(-c2ccccc2Cl)o1	-12	-2	13	35	1	52*
Nc1nnnn1/N=C/C=C/c1ccccc1	-4	-5	2	-9	0	-2
Oc1ccc(-c2csc(Nc3ccc4c(c3)OCO4)n2)c(O)c1	16	/	/	/	/	/
CCc1nnc(N/N=C/c2cc(Br)c(O)cc2O)n1N	-8	-2	-4	-4	3	0
O=C(/C=C/CCc1ccc2c(c1)OCO2)N1CCCCC1	11	/	/	/	/	/
COCCCNC(=O)Cn1nnc(-c2ccc(NC(=O)c3cccnc3)cc2)n1	/	-6	97*	-11	0	6
Cn1c(SCC(=O)NC2CCCCC2)nnc1-c1ccccc1O	13	-2	-2	-8	0	-9
CCN(CC)C(=O)C1CCCN(Cc2ccc(N(C)C)cc2)C1 (centres undefined)	17	71*	-2	-6	0	1
Cc1ccc(-c2nnc(N3CCC(C)CC3)c3ccccc23)cc1C	0	53	10	96*	0	37
CCNC(=O)Nc1nc2ccccc2s1	-52	-6	-1	-4	7	11
CCSc1nnc(NC(=O)Nc2cccc(C)c2)s1	-12	25	16	43	1	5
O=C(CN1CCOCC1)Nc1ncc(Cc2ccccc2Cl)s1	0	13	/	/	0	21
CN1CCN(C2=Cc3ccccc3Sc3cc(F)c(F)cc32)CC1	33	14	1	22	-2	12
CC(C)(C)c1ccc(C2CC2C(=O)N/N=C\c2ccc[nH]2)cc1 (centres undefined)	10	60*	109*	0	0	13
CCCCNC(=O)C(CC)(ONc1ccccc1C(F)(F)F)c1ccccc1OC (centres undefined)	1	/	-4	-1	/	/
SMILES	PfHsp90 set2	T cruzi repl	Beta apoptosis	CSC inhib	HIF act	SKKanGAS inh
CCCc1[nH]c2ccc(C(=O)OC)cc2c1CCC	2	19	-2	16	1	0
COc1ccc(NC(=O)CSc2ccc(-c3cccnc3)nn2)c(OC)c1	9	-5	9	-20	-1	-2
COc1ccc(NS(=O)(=O)c2ccc(-c3coc(C)n3)cc2)cc1	3	14	5	9	0	2
COc1ccc(N/C=C\C(=O)c2ccc3c(c2)OCO3)cc1	4	7	0	0	13*	0
COCCCNCCCOc1ccc(Cl)cc1C(C)(C)C	-25	46	8	23	-1	5
COc1ccc(Cn2c(-c3ccc(C)cc3)c[n+]3ccccc23)cc1	22	?	93*	5	0	1
Cc1ccccc1NC(=O)CN(C)S(=O)(=O)c1ccc(-c2ccc(=O)[nH]n2)s1	3	10	-4	7	519*	1
CCCCCOc1ccc(Br)cc1/C(C)=N/NC1=NCCN1	4	55*	45	-3	1	3
CCOC(=O)c1cc([N+](=O)[O-])c([N+](=O)[O-])cc1NC(C)=O	100*	1	2	46	-1	-1
c1ccc(C2C3=C(Nc4ncnn42)c2ccccc2CCC3)cc1 (centres undefined)	-22	-6	2	1	0	3
CC1CN(c2nc3ccccn3c(=O)c2/C=C(\C#N)C(=O)N2CCOCC2)CC(C)O1 (centres undefined)	-16	-24	-1	-8	18*	-1
COc1ccc(C(CCN)c2ccc3c(c2)OCO3)cc1 (centres undefined)	-1	60*	-1	14	0	28
O=C(Nc1ccc(Br)c(C(F)(F)F)c1)c1ccccc1	-14	4	11	24	3	21
COc1ccc(NC(=O)Cn2cnc3sc(C)c(S(=O)(=O)N4CCN(C)CC4)c3c2=O)cc1OC	39	-4	/	13	0	-1
O=C(N/N=C/c1ccc2c(c1)OCO2)C1CC1	-18	-3	0	10	1	-8
O=C(NCC(c1cccnc1)N1CCN(c2ccccc2)CC1)OCc1ccccc1 (centres undefined)	19	54	3	10	0	-15
COc1ccc(S(=O)(=O)NCC(c2cccnc2)N2CCN(c3ccccc3)CC2)cc1C (centres undefined)	3	63*	-3	-7	0	1
Cc1cccc(NC(=O)c2ccccc2NC(=O)c2ccco2)c1	7	0	2	-7	0	2
CCOc1ccc(-n2c(C)cc(C(=O)CCl)c2C)cc1	/	86*	36	17	5	-10
Cc1nn(S(=O)(=O)c2ccc(Cl)cc2)c(C)c1Sc1ccc([N+](=O)[O-])cc1	-20	62*	86*	7	-41	-4
CC(=O)Nc1cccc(/C(C)=N\NC(=O)c2ccc(Cn3nc([N+](=O)[O-])c(Cl)c3C)o2)c1	-9	-11	/	/	0	4
